The target of one data set is T1, CYP1A1 (Homo sapiens, UniProt P04798).
T1 sequence (P04798 whole entry): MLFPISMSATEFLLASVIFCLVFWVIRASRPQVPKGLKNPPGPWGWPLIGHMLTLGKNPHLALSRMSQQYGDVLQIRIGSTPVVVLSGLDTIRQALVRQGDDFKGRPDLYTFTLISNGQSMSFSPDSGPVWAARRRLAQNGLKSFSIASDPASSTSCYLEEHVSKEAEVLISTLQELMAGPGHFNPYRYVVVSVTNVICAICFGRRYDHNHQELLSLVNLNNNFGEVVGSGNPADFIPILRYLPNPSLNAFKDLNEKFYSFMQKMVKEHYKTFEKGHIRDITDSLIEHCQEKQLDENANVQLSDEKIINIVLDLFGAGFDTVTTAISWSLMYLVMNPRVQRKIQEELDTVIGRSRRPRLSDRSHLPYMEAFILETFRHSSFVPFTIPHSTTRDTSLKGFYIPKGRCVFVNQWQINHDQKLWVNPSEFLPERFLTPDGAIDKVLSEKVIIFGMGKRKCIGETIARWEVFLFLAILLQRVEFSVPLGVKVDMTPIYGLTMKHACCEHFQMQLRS
Put plainly: Substrate activity at recombinant human CYP1A1 expressed in baculovirus infected insect cells assessed as parent compound remaining at 1 uM incubated for 60 mins in absence of NADP+-regenerating system by LC-MS analysis. The data set is classed as ADME. The note with it: read-out: Stability. The gist of the method:
(§1)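 Baculovirus/insect-cell Supersomes, each expressing a single human CYP, at 25 pmol/mL. Compound at 1 μM (0.25% DMSO), 37 °C, 60 min. Reactions run with a NADP+-regenerating cofactor mix or, as negative control, without cofactors and glucose-6-phosphate dehydrogenase. Stopped with ACN containing internal standard. Duplicates; % remaining from absolute amounts.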

Another data set concerns the target mTORC1 (Homo sapiens, UniProt P42345). Put plainly: Inhibition of mTORC1 in human A2058 cells assessed as reduction in ribosomal protein S6 phosphorylation at Ser235/236 residues incubated for 1 hr by Western blot analysis. The data set is classed as cell-based. The method, boiled down: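 In-cell Western assay. A2058 cells (2 × 10^4/well) grown 24 h at 37 °C, 5% CO2, then exposed 1 h to inhibitor or DMSO. Cells fixed in 4% PFA, blocked, and stained for the phospho-protein with α-tubulin as internal standard; infrared fluorescence read-out. Signals normalized to tubulin and to DMSO controls to derive IC50.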

The target in data set [1] is Serine/threonine-protein kinase mTOR (Homo sapiens, UniProt P42345). Put plainly: Binding affinity to wild-type human partial length mTOR (L1382 to W2549 residues) expressed in mammalian expression system by kinome scan assay. The gist of the method:
(§2)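 DNA-tagged kinases competed against immobilized ligand with an 11-point 3-fold serial dilution starting from 30 μM. Kinase bound measured by qPCR of the DNA tags. Kd from standard dose–response curves with the Hill equation (Hill slope −1); mean of duplicate experiments.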

The species named for the next data set is Homo sapiens. Put plainly: Selectivity ratio of Ki for inhibition of alexa fluor 647-labeled kinase tracer 314 binding to recombinant human full-length N-terminal His6-tagged p110alpha/p85alpha expressed in baculovirus expression system to Ki for inhibition of alexa fluor 647-labeled kinase tracer 314 binding to recombinant human N-terminal GST-fused mTOR (1360 to 2549 residues) expressed in baculovirus expression system. The gist of the method: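 Ratio of Ki values from the TR-FRET tracer 314 displacement assays. p110α: His6-tagged enzyme, biotin anti-His antibody and Eu-streptavidin (2 nM each), tracer at 20 nM, buffer 50 mM HEPES pH 7.5, 10 mM MgCl2, 1 mM EGTA, 0.01% Brij-35. mTOR: GST-mTOR 1360–2549, Eu-anti-GST, tracer 10 nM, HEPES/5 mM MgCl2/EGTA/Pluronic buffer.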

Data set [2] addresses Phosphatidylinositol 4,5-bisphosphate 3-kinase catalytic subunit gamma isoform (Homo sapiens, UniProt P48736). Put plainly: Binding affinity to human wild-type partial length PI3Kgamma (S144 to A1102 residues) expressed in mammalian expression system by kinome scan assay. The gist of the method: as §2
The next data set concerns the target T2, CYP1A2 (Homo sapiens, UniProt P05177).
T2 sequence (P05177 whole entry): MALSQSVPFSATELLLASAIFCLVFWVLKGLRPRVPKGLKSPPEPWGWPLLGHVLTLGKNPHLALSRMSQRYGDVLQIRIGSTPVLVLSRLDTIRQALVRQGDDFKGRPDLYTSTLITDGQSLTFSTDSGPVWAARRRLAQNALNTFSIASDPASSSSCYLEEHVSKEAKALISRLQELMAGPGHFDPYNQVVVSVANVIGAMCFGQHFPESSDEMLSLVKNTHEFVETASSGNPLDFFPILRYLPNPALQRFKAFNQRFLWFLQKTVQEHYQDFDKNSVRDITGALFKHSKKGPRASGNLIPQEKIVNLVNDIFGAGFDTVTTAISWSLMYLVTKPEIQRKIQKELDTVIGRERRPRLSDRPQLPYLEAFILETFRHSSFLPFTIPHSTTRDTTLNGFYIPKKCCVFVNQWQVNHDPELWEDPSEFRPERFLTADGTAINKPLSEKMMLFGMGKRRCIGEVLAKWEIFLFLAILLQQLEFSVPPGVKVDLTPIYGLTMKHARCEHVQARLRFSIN
Put plainly: Substrate activity at recombinant human CYP1A2 expressed in baculovirus infected insect cells assessed as parent compound remaining at 1 uM incubated for 60 mins in absence of NADP+-regenerating system by LC-MS analysis. In kind it is ADME. The note with it: read-out: Stability. The gist of the method:
as §1

For data set [3], the target named is Phosphatidylinositol 4,5-bisphosphate 3-kinase catalytic subunit beta isoform (Homo sapiens, UniProt P42338). In words: Binding affinity to human wild-type partial length PI3Kbeta (P118 to S1070 residues) expressed in mammalian expression system by kinome scan assay. The gist of the method:
as §2

The target in data set [4] is Phosphatidylinositol 4-kinase beta (Homo sapiens, UniProt Q9UBF8). Put plainly: Binding affinity to wild-type human full-length PI4Kbeta (M1 to M828 residues) expressed in mammalian expression system by kinome scan assay. The method, boiled down:
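Competition binding: compound competes with an immobilized ligand for a DNA-tagged kinase. The 11-point, 3-fold serial dilution starts at 30 μM. Bound kinase is quantified by qPCR of the DNA tag. Kd is fitted to a standard dose–response curve using the Hill equation with slope fixed at −1, and reported as the mean of duplicate experiments.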

SMILES strings stand for the structures.

Chain of Phosphatidylinositol 4,5-bisphosphate 3-kinase catalytic subunit beta isoform (P42338 whole entry, the tested form may be a part, canonical isoform): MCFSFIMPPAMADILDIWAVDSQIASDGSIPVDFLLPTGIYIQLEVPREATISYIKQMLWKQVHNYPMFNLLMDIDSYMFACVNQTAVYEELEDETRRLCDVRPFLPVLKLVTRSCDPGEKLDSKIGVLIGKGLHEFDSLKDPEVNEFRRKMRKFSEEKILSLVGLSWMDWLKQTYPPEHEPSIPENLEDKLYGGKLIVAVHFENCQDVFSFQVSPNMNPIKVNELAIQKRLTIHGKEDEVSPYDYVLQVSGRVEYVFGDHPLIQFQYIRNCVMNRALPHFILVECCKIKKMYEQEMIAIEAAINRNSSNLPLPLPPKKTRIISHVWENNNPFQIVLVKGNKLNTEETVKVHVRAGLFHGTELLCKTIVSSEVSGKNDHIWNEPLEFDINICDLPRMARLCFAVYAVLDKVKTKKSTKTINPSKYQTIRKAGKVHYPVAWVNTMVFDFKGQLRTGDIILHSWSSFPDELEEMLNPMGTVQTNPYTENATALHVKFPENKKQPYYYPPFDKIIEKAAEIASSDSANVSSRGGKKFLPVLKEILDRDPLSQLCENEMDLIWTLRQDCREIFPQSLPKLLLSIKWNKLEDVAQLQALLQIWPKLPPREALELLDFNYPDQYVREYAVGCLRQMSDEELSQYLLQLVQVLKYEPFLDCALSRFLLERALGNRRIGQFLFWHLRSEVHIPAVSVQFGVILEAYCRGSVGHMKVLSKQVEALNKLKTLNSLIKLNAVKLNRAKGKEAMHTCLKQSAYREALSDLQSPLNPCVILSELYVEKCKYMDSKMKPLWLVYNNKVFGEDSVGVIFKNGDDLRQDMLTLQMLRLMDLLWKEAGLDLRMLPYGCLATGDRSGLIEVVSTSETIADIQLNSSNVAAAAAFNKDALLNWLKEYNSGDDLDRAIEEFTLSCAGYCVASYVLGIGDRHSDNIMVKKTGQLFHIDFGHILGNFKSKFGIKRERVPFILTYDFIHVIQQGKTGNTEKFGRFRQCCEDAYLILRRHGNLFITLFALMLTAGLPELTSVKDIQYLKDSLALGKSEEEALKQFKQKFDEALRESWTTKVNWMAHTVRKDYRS
Chain of Phosphatidylinositol 4,5-bisphosphate 3-kinase catalytic subunit gamma isoform (P48736 whole entry, the tested form may be a part, canonical isoform): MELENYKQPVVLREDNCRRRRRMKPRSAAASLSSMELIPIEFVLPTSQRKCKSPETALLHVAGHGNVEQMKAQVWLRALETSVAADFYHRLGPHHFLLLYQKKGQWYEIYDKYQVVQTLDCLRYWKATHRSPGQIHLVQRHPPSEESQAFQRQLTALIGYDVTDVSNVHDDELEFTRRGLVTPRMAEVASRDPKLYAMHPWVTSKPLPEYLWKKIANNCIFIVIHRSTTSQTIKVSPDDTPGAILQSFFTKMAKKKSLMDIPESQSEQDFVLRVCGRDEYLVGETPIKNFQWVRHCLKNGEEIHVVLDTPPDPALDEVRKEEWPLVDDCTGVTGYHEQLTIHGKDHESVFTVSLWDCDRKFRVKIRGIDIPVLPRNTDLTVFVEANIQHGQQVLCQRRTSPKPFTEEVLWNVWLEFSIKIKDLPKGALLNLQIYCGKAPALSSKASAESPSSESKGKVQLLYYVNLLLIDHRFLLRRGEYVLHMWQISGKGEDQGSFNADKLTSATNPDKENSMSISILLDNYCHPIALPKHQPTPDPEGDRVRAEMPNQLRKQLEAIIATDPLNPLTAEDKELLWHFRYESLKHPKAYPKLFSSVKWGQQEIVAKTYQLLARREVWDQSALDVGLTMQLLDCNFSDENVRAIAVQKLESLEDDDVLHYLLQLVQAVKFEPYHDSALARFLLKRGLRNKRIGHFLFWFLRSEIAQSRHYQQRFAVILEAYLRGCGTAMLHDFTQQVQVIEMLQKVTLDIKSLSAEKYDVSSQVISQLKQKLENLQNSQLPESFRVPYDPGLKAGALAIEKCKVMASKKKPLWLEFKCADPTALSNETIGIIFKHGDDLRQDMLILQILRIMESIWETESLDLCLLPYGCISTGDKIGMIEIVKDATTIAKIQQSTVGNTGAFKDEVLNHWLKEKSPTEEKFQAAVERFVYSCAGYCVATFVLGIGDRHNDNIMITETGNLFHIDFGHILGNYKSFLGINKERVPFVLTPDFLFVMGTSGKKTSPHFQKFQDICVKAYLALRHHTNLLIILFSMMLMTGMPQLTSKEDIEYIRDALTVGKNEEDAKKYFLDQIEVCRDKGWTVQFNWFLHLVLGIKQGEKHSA
Chain of Phosphatidylinositol 4-kinase beta (Q9UBF8 whole entry, the tested form may be a part): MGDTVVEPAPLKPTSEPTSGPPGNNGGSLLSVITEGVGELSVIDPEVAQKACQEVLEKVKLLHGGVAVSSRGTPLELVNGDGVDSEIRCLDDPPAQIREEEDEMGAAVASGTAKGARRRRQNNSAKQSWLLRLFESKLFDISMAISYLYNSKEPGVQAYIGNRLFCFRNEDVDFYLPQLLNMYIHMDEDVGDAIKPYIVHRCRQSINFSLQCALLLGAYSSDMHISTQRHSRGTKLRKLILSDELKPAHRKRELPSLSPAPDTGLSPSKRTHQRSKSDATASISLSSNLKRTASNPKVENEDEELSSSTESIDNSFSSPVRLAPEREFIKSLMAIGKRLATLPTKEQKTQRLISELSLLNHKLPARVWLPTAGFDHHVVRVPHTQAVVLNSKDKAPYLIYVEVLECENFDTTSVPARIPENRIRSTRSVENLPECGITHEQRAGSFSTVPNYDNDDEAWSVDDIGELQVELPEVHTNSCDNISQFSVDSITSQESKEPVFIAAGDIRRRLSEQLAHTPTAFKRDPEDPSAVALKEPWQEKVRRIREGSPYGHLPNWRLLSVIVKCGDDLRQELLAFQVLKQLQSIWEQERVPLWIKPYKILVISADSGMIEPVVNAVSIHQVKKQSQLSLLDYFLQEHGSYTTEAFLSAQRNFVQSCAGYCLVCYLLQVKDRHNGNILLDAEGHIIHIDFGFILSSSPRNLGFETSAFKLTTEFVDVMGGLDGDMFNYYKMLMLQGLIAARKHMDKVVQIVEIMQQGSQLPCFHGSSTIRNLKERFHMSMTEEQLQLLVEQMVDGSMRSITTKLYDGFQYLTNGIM

Regarding `C[C@@H]1COCCN1c1nc(-c2cnc(N)nc2)nc2c1C[C@@H]1COCCN21`, the figures for the remaining at 1 h, 1 µM on CYP1A1 and at CYP1A2 were 93% and 91%, respectively. Also, the IC50 on mTORC1 is 0.055 µM. Further, the Kd in data set [1] was 0.014 µM; in data set [2] it was 1.8 µM; in data set [3], 1.4 µM; in data set [4], above 30 µM. Further, the Ratio Ki in the data set listed under Homo sapiens amounted to 214.
With `C[C@@H]1COCCN1c1nc(-c2cnc(N)cn2)nc2c1C[C@@H]1COCCN21`, the remaining at 1 h, 1 µM at CYP1A1 stood at 96%; at CYP1A2 it was 91%. Also, the concentration for half-maximal inhibition (IC50) at mTORC1 came to 0.06 µM. Also, the Kd in data set [1] is 0.0035 µM; in data set [2], 11 µM; in data set [3], 7.5 µM; in data set [4], above 30 µM. The Ratio Ki in the data set filed under Homo sapiens turned out to be 212.
For `C[C@@H]1COCCN1c1nc(-c2ccc(N)nc2)nc2c1C[C@@H]1COCCN21`, the remaining at 1 h, 1 µM amounted to 109% at CYP1A1 and 94% on CYP1A2. Moreover, the IC50 at mTORC1 was 0.061 µM. The Kd in data set [1] is 0.034 µM; in data set [2] it was 8.7 µM; in data set [3], 4.1 µM; in data set [4], above 30 µM. The Ratio Ki in the data set filed under Homo sapiens was 165.

(Values after ChEMBL document CHEMBL4321805, “A Conformational Restriction Strategy for the Identification of a Highly Selective Pyrimido-pyrrolo-oxazine mTOR Inhibitor” (J Med Chem, 2019).)
